Results reported in ChEMBL document CHEMBL3867443, “Polyprenylated Tetraoxygenated Xanthones from the Roots of Hypericum monogynum and Their Neuroprotective Activities” (J Nat Prod, 2016).
Activity calls are given as the source filed them. The rule behind the calls is not given here.

Columns and labels:
[1] = Neuroprotective activity in rat PC12 cells assessed as reduction in corticosterone-induced lesions by measuring cell viability at 12.5 uM pretreated for 24 hrs followed by corticosterone-challenge after 48 hrs by MTT assay; type: functional, cell-based; details: PC-12
Procedure, shortened: (§1)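 PC12 cells seeded at 2 × 10^4 cells/well and pretreated 24 h with compound, then 200 μM corticosterone for 48 h. Fluoxetine 12.50 μM was the positive control. MTT absorbance read at 570 nm with 630 nm reference. Viability given as % of untreated control, mean ± SEM of three independent experiments, compared by ANOVA.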

[2] = Neuroprotective activity in rat PC12 cells assessed as reduction in corticosterone-induced lesions by measuring cell viability at 6.25 uM pretreated for 24 hrs followed by corticosterone-challenge after 48 hrs by MTT assay; type: functional, cell-based; details: PC-12; procedure, shortened: as §1
[3] = Cytotoxicity against […] BV2 cells assessed as cell viability by MTT assay relative to control; type: toxicity, cell-based, BV-2; set-up: concentration or dose not given beside the values; details: mouse, read-out: Activity
Procedure, shortened: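 BV2 microglia in DMEM with 10% heat-inactivated FBS and penicillin/streptomycin, 37 °C, 5% CO2. Viability was read by MTT in the cells used for the NO assay, which received 2 h compound pretreatment and then LPS at 100 ng/mL final for 18 h.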

[4] = organism: Rattus norvegicus; experiment: Cytotoxicity against rat PC12 cells at 25 uM by MTT assay; type: toxicity, cell-based; details: pc-12, 25 µM
Procedure, shortened: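 PC12 cells in DMEM with 10% FBS, 5% horse serum and penicillin/streptomycin, 37 °C, 5% CO2. Seeded at 2 × 10^4 cells/well and exposed to compound at 25.00 μM. Viability was read by MTT.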

[5] = test system: BV-2; experiment: Inhibition of LPS-induced NO production in […] preincubated for 2 hrs followed by LPS-stimulation measured after 18 hrs by Griess assay; type: functional, cell-based; details: Mus musculus
Procedure, shortened: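 BV2 cells seeded at 2.5 × 10^5 cells/mL and preincubated 2 h with compound, then LPS at 100 ng/mL final for 18 h. Supernatant was mixed 1:1 with Griess reagent for 10 min at room temperature and read at 540 nm. Inhibition = (AL − A0 − AC)/(AL − A0) × 100. IC50 reported as mean ± SEM of three independent experiments. L-NMMA was the positive control.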

[6] = Neuroprotective activity in rat PC12 cells assessed as reduction in corticosterone-induced lesions by measuring cell viability at 25 uM pretreated for 24 hrs followed by corticosterone-challenge after 48 hrs by MTT assay; type: functional, cell-based; details: PC-12; procedure, shortened: as §1
[7] = test system: PC-12; experiment: Decrease in corticosterone-induced intracellular calcium level in rat PC12 cells at 6.25 to 25 uM pretreated for 24 hrs followed by corticosterone-challenge after 48 hrs by Fluo-3AM dye-based flow cytometry; type: functional, cell-based
Procedure, shortened: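 PC12 cells were pretreated 24 h with compound (6.25, 12.50, 25.00 μM) or fluoxetine 12.50 μM, then exposed to 200 μM corticosterone for 48 h. Cells were loaded with Fluo-3 AM and analysed by flow cytometry. Results are mean fluorescence intensity relative to vehicle control, mean ± SEM, n = 3.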

| SMILES | Activity [1] | Activity [2] | viability [3] | Activity [4] | IC50 [5] | Activity [6] | Activity [7] |
| --- | --- | --- | --- | --- | --- | --- | --- |
| CNCCC(Oc1ccc(C(F)(F)F)cc1)c1ccccc1 (centres undefined) | 70.5% |  |  |  |  |  |  |
| C=C(C)C(CC=C(C)C)Cc1c(O)c(CC=C(C)C)c(O)c2c(=O)c3ccc(O)c(O)c3oc12 (centres undefined) | 60.2% | 57.5% | > 90% | Non-Toxic | 5.66 µM | 66% |  |
| C=C(C)[C@H](CC=C(C)C)Cc1c(O)cc2oc3c(O)c(O)ccc3c(=O)c2c1O | 78.8% | 75.2% | > 90% | Non-Toxic | 9.6 µM | 85.9% |  |
| CNC(=N)NCCC[C@H](N)C(=O)O [TILARGININE] |  |  |  |  | 39.3 µM |  |  |
| C=C(C)[C@H](CC=C(C)C)Cc1c(O)c(C[C@@H](CC=C(C)C)C(=C)C)c2oc3c(O)c(O)ccc3c(=O)c2c1O | 83.8% | 78.4% | > 90% | Non-Toxic | 7.47 µM | 92% | Active |
| C[C@]12C[C@H](O)[C@H]3[C@@H](CCC4=CC(=O)CC[C@@]43C)[C@@H]1CC[C@@H]2C(=O)CO |  |  |  |  |  | 52.8% |  |
| C=C(C)C(CC=C(C)C)Cc1c2c(c(O)c3c(=O)c4ccc(O)c(O)c4oc13)C=CC(C)(C)O2 (centres undefined) | 71.2% | 64.8% | > 90% | Non-Toxic | > 50 µM | 65.4% |  |
| C=C(C)C(CC=C(C)C)Cc1c(O)cc(O)c2c(=O)c3ccc(O)c(O)c3oc12 (centres undefined) | 78.1% | 60.7% | > 90% | Non-Toxic | 8.35 µM | 84.1% |  |
